Laboratory results as given in ChEMBL document CHEMBL1148866, “Design and synthesis of beta-methoxyacrylate analogues via click chemistry and biological evaluations” (2007).
Values after ≈ are worked out from the molar mass of the structure shown.

How the values were obtained:
Assay type in all cases: functional
Radish = test: Effect on growth of Raphanus sativus assessed as length of hypocotyl at 50 ug/mL by seed germination assay
Aspergillus flavus = test: Antifungal activity against Aspergillus flavus
Outline: (§1)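 MIC determined in 96-well plates. 1-mm diameter mycelial pieces were incubated in Czapek Dox minimal medium across a range of compound concentrations, and the MIC was read from mycelial growth.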

Alternaria brassicae = test: Antifungal activity against Alternaria brassicae; outline: as §1
Alternaria brassicicola = test: Antifungal activity against Alternaria brassicola; outline: as §1
Fusarium oxysporum = test: Antifungal activity against Fusarium oxysporum; outline: as §1
[1] = tested on: Simplicillium lamellicola; test: Antifungal activity against Verticillium lamellicola; outline: as §1

Compound | MIC (Aspergillus flavus) | MIC (Alternaria brassicae) | MIC (Alternaria brassicicola) | MIC (Fusarium oxysporum) | MIC [1] | Activity (Radish)
CO/C=C(/C(=O)OC)c1ccccc1Oc1cc(Oc2ccccc2C#N)ncn1 [AZOXYSTROBIN] |  |  |  |  |  | 2 mm
CO/C=C(/C(=O)OC)c1cc(Cl)ccc1Cn1cc(-c2ccccc2)nn1 | > 1500 µg/mL | 1000 µg/mL (≈ 2610 µM) | 1000 µg/mL (≈ 2610 µM) | 1000 µg/mL (≈ 2610 µM) | 1500 µg/mL (≈ 3910 µM) | 18.8 mm
CO/C=C(/C(=O)OC)c1cc(Cl)ccc1Cn1cc(S(=O)(=O)c2ccc(C)cc2)nn1 | 500 µg/mL (≈ 1080 µM) | 400 µg/mL (≈ 866 µM) | 500 µg/mL (≈ 1080 µM) | 500 µg/mL (≈ 1080 µM) | 500 µg/mL (≈ 1080 µM) | 30.7 mm
CO/C=C(/C(=O)OC)c1cc(Cl)ccc1Cn1cc(-c2ccccc2C=O)nn1 | 1500 µg/mL (≈ 3640 µM) | 1000 µg/mL (≈ 2430 µM) | 1000 µg/mL (≈ 2430 µM) | 1000 µg/mL (≈ 2430 µM) | 1000 µg/mL (≈ 2430 µM) | 25 mm

Continued, in another order:

MIC (Aspergillus flavus) | MIC (Alternaria brassicae) | MIC (Alternaria brassicicola) | MIC (Fusarium oxysporum) | MIC [1] | Compound | Activity (Radish)
4 µg/mL (≈ 22.2 µM) | 4 µg/mL (≈ 22.2 µM) | 4 µg/mL (≈ 22.2 µM) | 4 µg/mL (≈ 22.2 µM) | 4 µg/mL (≈ 22.2 µM) | C#CS(=O)(=O)c1ccc(C)cc1 | 56.2 mm
> 1500 µg/mL | 1000 µg/mL (≈ 2580 µM) | 1000 µg/mL (≈ 2580 µM) | 1500 µg/mL (≈ 3870 µM) | 1500 µg/mL (≈ 3870 µM) | CO/C=C(/C(=O)OC)c1cc(Cl)ccc1Cn1cc(C2=CCCCC2)nn1 | 14 mm
